Data published in article PMC4122542 (Journal of medicinal chemistry, 2008).

Experiments:
[1] = normal mice; cited from earlier work
RG2 cells [2] = assay: MTT cytotoxicity assay in wild-type cells; assay type: cell-based, Rat
Outline: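 Non-transduced rat glioma RG2 cells were grown in DMEM with 10% FBS and 1% penicillin/streptomycin at 37 °C under 5% CO2, then seeded at 1.5 × 10^3 cells/well and incubated overnight. Test compound was applied at 0.001–1000 μmol/L in quadruplicate for 72 h at 37 °C. MTT (1 mg/mL) was added for 3 h, and formazan was dissolved in DMSO. A490 (650 nm reference) was blank-subtracted and growth expressed as % of untreated control.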

[3] = cited from earlier work
RG2 cells [4] = assay: In vitro cell uptake of radiolabeled nucleosides in non-transduced control cells; assay type: cell-based, Rat; details: 2 h incubation, % of total radioactivity per 10^6 cells, wild-type RG2 cells
RG2TK+ cells = assay: In vitro cell uptake of radiolabeled nucleosides in HSV1-tk expressing cells; assay type: cell-based, Rat; details: 2 h incubation, % of total radioactivity per 10^6 cells

O=c1[nH]c(=O)n([C@@H]2O[C@H](CO)[C@@H](O)[C@H]2F)cc1/C=C/[123I] [[^123I]IVFRU]
Brain uptake [1]: very low brain uptake

O=c1[nH]c(=O)n([C@@H]2O[C@H](CO)[C@@H](O)[C@@H]2F)cc1I [FIAU]
Cytotoxicity to RG2 cells (in words) (RG2 cells [2]): moderately toxic to RG2 cells | Diffusion across the intact BBB [3]: does not diffuse across the intact BBB

Nc1nc(O)c2ncn(COC(CO)CO)c2n1 [GCV, ganciclovir]
Cytotoxicity to RG2 cells (in words) (RG2 cells [2]): not active against RG2 cells

O=c1[nH]c(=O)n([C@@H]2O[C@H](CO)[C@@H](O)[C@@H]2F)cc1CCCC[18F] [[^18F]FFBuAU]
% Uptake per 10^6 Cells, RG2 (RG2 cells [4]): 0.66 % per 10^6 cells

O=c1[nH]c(=O)n([C@@H]2O[C@H](CO)[C@@H](O)[C@@H]2F)cc1[125I] [[^125I]FIAU, 2′-fluoro-2′-deoxy-5-[^125I]iodo-1-β-D-arabinofuranosyluracil]
% Uptake per 10^6 Cells, RG2 (RG2 cells [4]): 3.44 % per 10^6 cells | % Uptake per 10^6 Cells, RG2TK+ (RG2TK+ cells): 29.4 % per 10^6 cells

O=c1[nH]c(=O)n([C@H]2C[C@H](O)[C@@H](CO)O2)cc1CCC[18F] [[^18F]FPrDU]
% Uptake per 10^6 Cells, RG2TK+ (RG2TK+ cells): 8.4 % per 10^6 cells

O=c1[nH]c(=O)n([C@H]2C[C@H](O)[C@@H](CO)O2)cc1CCCCC[18F] [[^18F]FPeDU]
% Uptake per 10^6 Cells, RG2 (RG2 cells [4]): 0.23 % per 10^6 cells

O=c1[nH]c(=O)n([C@@H]2O[C@H](CO)[C@@H](O)[C@@H]2F)cc1/C=C/[123I] [[^123I]IVFAU]
Brain uptake [1]: very low brain uptake
